Measured values from different studies.
Protocols differ between the studies behind these lines. pIC50: −log10 of the molar value.
ACHE: Acetylcholinesterase (ACHE, Homo sapiens, UniProt P22303)
Sialidase-2: Sialidase-2 (Homo sapiens, UniProt Q9Y3R4)
FABP4: Fatty acid-binding protein, adipocyte (FABP4, Homo sapiens, UniProt P15090)
DPP4: Dipeptidyl peptidase 4 (DPP4, Homo sapiens, UniProt P27487)

SMILES | target | test | system | setting | pIC50
CC(C)C[C@H](NC(=O)[C@H](CO)NC(=O)[C@@H](NC(=O)[C@@H]1CCCN1C(=O)[C@@H](N)CCCCN)C(C)C)C(=O)N[C@@H](CO)C(=O)N[C@@H](Cc1ccc(O)cc1)C(=O)N[C@@H](CCCNC(=N)N)C(=O)NCC(=O)NCC(=O)N[C@H](CC(C)C)C(=O)NCC(=O)N[C@H](C)C(=O)N[C@H](CO)C(=O)N[C@H](Cc1c[nH]c2ccccc12)C(=O)N[C@H](Cc1c[nH]cn1)C(=O)N[C@H](CCCNC(=N)N)C(=O)N[C@@H](Cc1ccc2ccccc2c1)C(=O)N[C@@H](CCCNC(=N)N)C(=O)N[C@@H](CCCNC(=N)N)C(N)=O | C-X-C chemokine receptor type 4 (CXCR4, Homo sapiens, UniProt P61073) | ligand displacement in cells, fluorescence |  |  | 6.12
Cc1cccc(C=Nc2ccc(SCc3cc(=O)c(O)co3)cc2)c1 | ACHE | enzyme activity, inhibitor, Ellman |  |  | 5.25
O=C(O)C1=C[C@H](O)[C@@H](NCc2ccc(-c3ccccc3)cc2)[C@H]([C@H](O)[C@H](O)CO)O1 | Sialidase-2 | enzyme activity, inhibitor |  |  | 3.64
COC(=O)[C@H](C)NC(=O)COc1c(NC(C)=O)cc(-c2nc3ccccc3s2)cc1OC | ACHE | enzyme activity, inhibitor, Ellman |  |  | < 3.55
Cc1ccc(C=Nc2ccc(SCc3cc(=O)c(O)co3)cc2)cc1 | ACHE | enzyme activity, inhibitor, Ellman |  |  | 5.19
O=C(O)C1=C[C@H](O)[C@@H](n2cc(-c3ccc(-c4ccccc4)cc3)nn2)[C@H]([C@H](O)[C@H](O)CO)O1 | Sialidase-2 | enzyme activity, inhibitor |  |  | 3.57
O=c1cc(CSc2ccc(N=Cc3ccccc3Br)cc2)occ1O | ACHE | enzyme activity, inhibitor, Ellman |  |  | 5.87
CC(=O)c1c(C)c2cnc(Nc3ccc(C4CCN(CCS(C)(=O)=O)CC4)cn3)nc2n(C2CCCC2)c1=O | Cytochrome P450 2C9 (CYP2C9, Homo sapiens, UniProt P11712) | enzyme activity, inhibitor | human, liver microsomes |  | < 5.00
COC(=O)[C@@H](NC(=O)COc1c(NC(C)=O)cc(-c2nc3ccccc3s2)cc1OC)C(C)C | ACHE | enzyme activity, inhibitor, Ellman |  |  | < 3.58
O=c1cc(CSc2ccc(N=Cc3ccccc3[N+](=O)[O-])cc2)occ1O | ACHE | enzyme activity, inhibitor, Ellman |  |  | 5.29
O=C(O)C(F)(F)C(F)(F)C(F)(F)C(F)(F)C(F)(F)C(F)(F)F | FABP4 | ligand displacement, fluorescence |  | pH 7.5 | 4.96
O=c1cc(CSc2ccc(N=Cc3ccccc3)cc2)occ1O | ACHE | enzyme activity, inhibitor, Ellman |  |  | 5.08
CCCCCC(=O)N(C)[C@H]1[C@H]([C@H](O)[C@H](O)CO)OC(C(=O)O)=C[C@@H]1O | Sialidase-2 | enzyme activity, inhibitor |  |  | 3.85
CCOC(=O)c1ccc(OC(=O)CCCCCN=C(N)N)cc1 | Tryptase beta-2 (TPSB2, Homo sapiens, UniProt P20231) | enzyme activity, inhibitor |  |  | 8.37
O=C(O)C(F)(F)C(F)(F)C(F)(F)C(F)(F)C(F)(F)C(F)(F)C(F)(F)C(F)(F)C(F)(F)C(F)(F)F | FABP4 | ligand displacement, fluorescence |  | pH 7.5 | 5.53
COc1ccccc1C=Nc1ccc(SCc2cc(=O)c(O)co2)cc1 | ACHE | enzyme activity, inhibitor, Ellman |  |  | 5.21
O=C(O)C(F)(F)C(F)(F)C(F)(F)C(F)(F)C(F)(F)F | FABP4 | ligand displacement, fluorescence |  | pH 7.5 | 3.68
CN(C(=O)CC(C)(C)C)[C@H]1[C@H]([C@H](O)[C@H](O)CO)OC(C(=O)O)=C[C@@H]1O | Sialidase-2 | enzyme activity, inhibitor |  |  | 4.30
NS(=O)(=O)C(F)(F)C(F)(F)C(F)(F)C(F)(F)C(F)(F)C(F)(F)C(F)(F)C(F)(F)F | FABP4 | ligand displacement, fluorescence |  | pH 7.5 | 4.77
CC(C)CCC(=O)N[C@H]1[C@H]([C@H](O)[C@H](O)CO)OC(C(=O)O)=C[C@@H]1O | Sialidase-2 | enzyme activity, inhibitor |  |  | 5.00
NC(=O)CC[C@H](NC(=O)[C@@H]1CCCN1C(=O)[C@H](CCC(N)=O)NC(=O)[C@@H]1CCCN1C(=O)[C@@H](N)Cc1ccc(O)cc1)C(=O)O | DPP4 | enzyme activity, inhibitor, absorbance |  | pH 8 | 4.62
COc1ccc(C=Nc2ccc(SCc3cc(=O)c(O)co3)cc2)cc1 | ACHE | enzyme activity, inhibitor, Ellman |  |  | 4.69
Cn1cc2cc(C(F)(F)c3nnc4ccc(-c5cnn(C6CC6)c5)nn34)c(F)cc2n1 | Proto-oncogene tyrosine-protein kinase Src (SRC, Homo sapiens, UniProt P12931) | enzyme activity, inhibitor, ADP detection |  |  | < 6.00
CC(C)CCN[C@H]1[C@H]([C@H](O)[C@H](O)CO)OC(C(=O)O)=C[C@@H]1O | Sialidase-2 | enzyme activity, inhibitor |  |  | 4.15
CC(C)(C)c1cccc(C=Nc2ccc(SCc3cc(=O)c(O)co3)cc2)c1 | ACHE | enzyme activity, inhibitor, Ellman |  |  | 5.19
COC(=O)CNC(=O)COc1c(NC(C)=O)cc(-c2nc3ccccc3s2)cc1OC | ACHE | enzyme activity, inhibitor, Ellman |  |  | < 3.54
CC(C)Cc1cn([C@H]2[C@H]([C@H](O)[C@H](O)CO)OC(C(=O)O)=C[C@@H]2O)nn1 | Sialidase-2 | enzyme activity, inhibitor |  |  | 5.85
C=CCc1ccc(O)c(-c2cc(CC=C)ccc2O)c1 | DPP4 | enzyme activity, inhibitor, fluorescence |  |  | < 4.00
CCCCCCN[C@H]1[C@H]([C@H](O)[C@H](O)CO)OC(C(=O)O)=C[C@@H]1O | Sialidase-2 | enzyme activity, inhibitor |  |  | 4.80
COc1cc(-c2nc3ccccc3s2)cc(NC(C)=O)c1OCC(=O)N[C@@H](CC(C)C)C(=O)O | ACHE | enzyme activity, inhibitor, Ellman |  |  | < 3.58
